Test results: ChEMBL document CHEMBL1125559, “Analogues of platelet activating factor. 7. Bis-aryl amide and bis-aryl urea receptor antagonists of PAF” (J Med Chem, 1992)
pIC50: −log10 of the molar value.

Columns and labels:
Oryctolagus cuniculus [1] = organism: Oryctolagus cuniculus; assay: Concentration required to inhibit PAF (5*10e-8 M) induced platelet aggregation in rabbit platelet rich plasma(PRP) by 50%; format: functional, organism-based
In short: (§1)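 Rabbit PRP came from blood spun at 800 rpm for 15 min at room temperature, with platelet counts of 350 000–550 000/µL. PRP was equilibrated 1–2 min at 37 °C in an aggregometer. It was preincubated 5 min with test compound (final 10^-8 to 10^-5 M; methanol stock diluted in saline) or saline, then challenged with L-C16-PAF. IC50 was taken from concentration–response curves of aggregation magnitude and averaged over separate determinations.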

Oryctolagus cuniculus [2] = organism: Oryctolagus cuniculus; assay: Concentration required to inhibit PAF (1*10e-7 M) induced platelet aggregation in rabbit platelet rich plasma(PRP) by 50%; format: functional, organism-based; in short: as §1
Mus musculus [3] = assay: Compound was evaluated number of mouse dead out of total (intraperitoneally at a dose of 1.0 mg/kg in saline 0.5 hr before lethal intravenous PAF challenge 75-150 mg/kg)''; 6/12; format: ADME, organism-based; parameters: dose 1 mg/kg, route intravenous; settings: in vivo
In short: (§2)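 Female Swiss-Webster mice (20-25 g) received test compound ip in saline (10 mL/Kg); controls got saline alone. The PAF dose was chosen daily from small pilot groups. Survival was scored at 1.5 h and recorded as dead/total.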

Mus musculus [4] = assay: Compound was evaluated for PAF-induced lethality in mouse (intraperitoneally at a dose of 1.0 mg/kg in saline 0.5 hr before lethal intravenous PAF challenge 75-150 mg/kg); format: ADME, organism-based; parameters: dose 1 mg/kg, route intraperitoneal; settings: in vivo; in short: as §2
Mus musculus [5] = assay: Compound was evaluated for PAF-induced lethality in mouse (intraperitoneally at a dose of 1.0 mg/kg in saline 0.5 hr before lethal intravenous PAF challenge 75-150 mg/kg); 10/17; format: ADME, organism-based; parameters: dose 1 mg/kg; settings: in vivo; in short: as §2
Mus musculus [6] = assay: Compound was evaluated for PAF-induced lethality in mouse (intraperitoneally at a dose of 1.0 mg/kg in saline 0.5 hr before lethal intravenous PAF challenge 75-150 mg/kg); 5/12; format: ADME, organism-based; parameters: dose 1 mg/kg, route intravenous; settings: in vivo; in short: as §2
Mus musculus [7] = assay: Compound was evaluated for PAF-induced lethality in mouse (intraperitoneally at a dose of 1.0 mg/kg in saline 0.5 hr before lethal intravenous PAF challenge 75-150 mg/kg); 8/13; format: ADME, organism-based; parameters: dose 1 mg/kg, route intravenous; settings: in vivo; in short: as §2
Mus musculus [8] = assay: Compound was evaluated for PAF-induced lethality in mouse (intraperitoneally at a dose of 1.0 mg/kg in saline 0.5 hr before lethal intravenous PAF challenge 75-150 mg/kg); 12/12; format: ADME, organism-based; parameters: dose 1 mg/kg; settings: in vivo; in short: as §2
Mus musculus [9] = assay: Compound was evaluated for PAF-induced lethality in mouse (intraperitoneally at a dose of 1.0 mg/kg in saline 0.5 hr before lethal intravenous PAF challenge 75-150 mg/kg); 4/12; format: ADME, organism-based; parameters: dose 1 mg/kg; settings: in vivo; in short: as §2
Mus musculus [10] = assay: Compound was evaluated for PAF-induced lethality in mouse (intraperitoneally at a dose of 1.0 mg/kg in saline 0.5 hr before lethal intravenous PAF challenge 75-150 mg/kg); 12/39; format: ADME, organism-based; parameters: dose 1 mg/kg; settings: in vivo; in short: as §2
Mus musculus [11] = assay: Compound was evaluated for PAF-induced lethality in mouse (intraperitoneally at a dose of 1.0 mg/kg in saline 0.5 hr before lethal intravenous PAF challenge 75-150 mg/kg); 11/15; format: ADME, organism-based; parameters: dose 1 mg/kg; settings: in vivo; in short: as §2
Mus musculus [12] = assay: Compound was evaluated for PAF-induced lethality in mouse (intraperitoneally at a dose of 1.0 mg/kg in saline 0.5 hr before lethal intravenous PAF challenge 75-150 mg/kg); 9/23; format: ADME, organism-based; parameters: dose 1 mg/kg, route intravenous; settings: in vivo; in short: as §2

| SMILES | pIC50 (Oryctolagus cuniculus [1]) | Lethality (Mus musculus [4]) [%] | also measured |
| --- | --- | --- | --- |
| CCCCCCCCCCCCCCOc1cc(CN(C(C)=O)c2cccc(C[n+]3csc(C)c3)c2)cc(OC)c1 | 6.02 | – | – |
| CCCCCCCCCCCCCCOc1ccc(CN(C(C)=O)c2cccc(C[n+]3csc(C)c3)c2)cc1C(C)(C)C | – | – | pIC50 (Oryctolagus cuniculus [2]): 6.46 |
| CCCCCCCCCCCCCCOc1cccc(CN(C(C)=O)c2cccc(C[n+]3csc(C)c3)c2)c1 | 6.13 | – | – |
| CCCCCCCCCCCCCCOc1ccc(CC(=O)Nc2cccc(C[n+]3csc(C)c3)c2)cc1.[Br-] | 6.51 | 50 | Dead/total (Mus musculus [3]): 6 |
| CCCCCCCCCCCCCCOc1cccc(C(=O)Nc2cccc(C[n+]3csc(C)c3)c2)c1 | 5.38 | – | – |
| CCCCCCCCCCCCCCCCOc1ccc(OCC(=O)Nc2cccc(C[n+]3csc(C)c3)c2)cc1 | 5.30 | – | – |
| CCCCCCCCCCCCCCOc1ccc(N(Cc2cccc(C[n+]3csc(C)c3)c2)C(C)=O)cc1 | 6.00 | – | – |
| CCCCCCCCCCCCCCOc1ccc(C(=O)Nc2cccc(C[n+]3csc(C)c3)c2)cc1 | 5.23 | – | – |
| CCCCCCCCCCCCCCOc1ccc(CNC(=O)c2cccc(C[n+]3csc(C)c3)c2)cc1OC | 6.02 | – | – |
| CCCCCCCCCCCCCCOc1ccc(CN(C(C)=O)c2cccc(C[n+]3csc(C)c3)c2)cc1Cl.[Br-] | 6.89 | 59 | Dead/total (Mus musculus [5]): 10 |
| CCCCCCCCCCCCCCOc1ccc(CCC(=O)Nc2cccc(C[n+]3csc(C)c3)c2)cc1.[Br-] | 5.14 | 50 | Dead/total (Mus musculus [6]): 5 |
| CCCCCCCCCCCCCCOc1ccc(CN(C(=O)NC)c2cccc(C[n+]3csc(C)c3)c2)cc1.[Br-] | 6.28 | 62 | Dead/total (Mus musculus [7]): 8 |
| CCCCCCCCCCCCCCOc1cccc(CC(=O)Nc2cccc(C[n+]3csc(C)c3)c2)c1.[Br-] | 6.26 | 100 | Dead/total (Mus musculus [8]): 12 |
| CCCCCCCCCCCCCCOc1cccc(OP(=O)([O-])Oc2cccc(C[n+]3csc(C)c3)c2)c1C(=O)OC | – | 15 | – |
| CCCCCOc1c(OC)cc(CN(C(C)=O)c2cccc(C[n+]3csc(C)c3)c2)cc1OC | 5.64 | – | – |
| CCCCCCCCCCCCCCOc1c(OC)cc(CN(C(C)=O)c2cccc(C[n+]3csc(C)c3)c2)cc1OC | 6.24 | – | – |
| CCCCCCCCCCCCCCOc1cc(CN(C(C)=O)c2cccc(C[n+]3csc(C)c3)c2)ccc1OC.[Br-] | 6.43 | 27 | Dead/total (Mus musculus [9]): 4 |
| COc1cc([C@H]2CC[C@H](c3cc(OC)c(OC)c(OC)c3)O2)cc(OC)c1OC | 5.80 | – | – |
| CCCCCCCCCCCCCCOc1ccc(CNC(=O)c2ccc(C[n+]3csc(C)c3)cc2)cc1.[Br-] | 5.54 | 31 | Dead/total (Mus musculus [10]): 12 |
| CCCCCCCCCCCCCCOc1c(C)cc(CNC(=O)c2cccc(C[n+]3csc(C)c3)c2)cc1C | 5.51 | – | – |
| CCCCCCCCCCCCCCOc1cc(OC)ccc1CN(C(C)=O)c1cccc(C[n+]2csc(C)c2)c1.[Br-] | 5.85 | 73 | Dead/total (Mus musculus [11]): 11 |
| CCCCCCCCCCCCCCOc1ccc(C)cc1CN(C(C)=O)c1cccc(C[n+]2csc(C)c2)c1.[Br-] | 5.82 | 39 | Dead/total (Mus musculus [12]): 9 |
| CCCCCCCCCCCCCCOc1ccc(NC(=O)Nc2cccc(C[n+]3csc(C)c3)c2)cc1 | 5.82 | – | – |
